Laboratory results: publication PMC11696124 (Nature Communications, 2025)
Positions count from the first letter of the chain named.

Key:
APOL1 G1 [1] = target: T1, APOL1 G1 (Homo sapiens, UniProt O14791, I384M/M228I/R255K/S342G); assay: Thallium flux assay, tet-inducible HEK293 APOL1 G1; assay type: cell-based
T1 sequence (O14791 28-398 M228I/R255K/S342G/I384M): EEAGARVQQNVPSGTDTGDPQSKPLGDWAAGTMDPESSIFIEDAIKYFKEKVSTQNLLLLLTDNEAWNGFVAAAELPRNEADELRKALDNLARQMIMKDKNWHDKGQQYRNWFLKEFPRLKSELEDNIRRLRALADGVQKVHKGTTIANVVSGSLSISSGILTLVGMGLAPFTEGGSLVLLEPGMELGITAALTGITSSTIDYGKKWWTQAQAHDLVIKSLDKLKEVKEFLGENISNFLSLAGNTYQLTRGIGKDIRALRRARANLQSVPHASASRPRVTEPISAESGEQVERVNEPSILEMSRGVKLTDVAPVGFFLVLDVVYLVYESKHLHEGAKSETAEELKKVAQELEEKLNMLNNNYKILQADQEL

APOL1 G1 [2] = target: T1, APOL1 G1; assay: HEK cell rescue; assay type: cell-based
LogD7.4 = assay type: physicochemical; settings: pH 7.4
Rat Clint = assay type: in vitro ADME; settings: hepatocytes
Human Clint = assay type: in vitro ADME; settings: hepatocytes
Rat pharmacokinetics = settings: in vivo; for bioavailability: po
APOL1 G2 [3] = target: T2, APOL1 G2 (Homo sapiens, UniProt O14791, DEL388-389/M228I/R255K); assay: Thallium flux assay, tet-inducible HEK293 APOL1 G2; assay type: cell-based
T2 sequence (O14791 with tags, fused parts or gaps M228I/R255K/DEL388-389): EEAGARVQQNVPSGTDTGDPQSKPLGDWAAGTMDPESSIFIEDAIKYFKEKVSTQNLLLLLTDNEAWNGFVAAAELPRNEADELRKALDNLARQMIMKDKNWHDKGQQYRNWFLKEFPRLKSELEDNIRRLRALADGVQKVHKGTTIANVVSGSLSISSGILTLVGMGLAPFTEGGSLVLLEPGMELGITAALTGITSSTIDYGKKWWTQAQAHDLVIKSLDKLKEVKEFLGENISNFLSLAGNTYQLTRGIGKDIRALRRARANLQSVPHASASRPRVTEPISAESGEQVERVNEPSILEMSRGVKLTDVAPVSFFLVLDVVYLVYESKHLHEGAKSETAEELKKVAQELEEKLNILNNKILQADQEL

APOL1 G0 [4] = target: T3, APOL1 G0 (Homo sapiens, UniProt O14791, M228I/R255K); assay: HEK cell rescue; assay type: cell-based
T3 sequence (O14791 28-398 M228I/R255K): T1 sequence (O14791 28-398 M228I/R255K/S342G/I384M) with G315S, M357I
How it was run: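 HEK293 tet-inducible APOL1 cells in DMEM with 2% tet-free FBS, seeded at 23,400 cells/well and induced with 50 ng/mL tet for 24 h alongside test compound. Dosing was a 10-point 3-fold series from 10 μM, in duplicate. MultiTox reagent was added for 30 min at 37 °C, reading viability (ex 400/em 486) and cytotoxicity (ex 485/em 535). The dead:live ratio was normalized to no-tet (100%) and tet-only (0%) controls before curve fitting.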

APOL1 G2 [5] = target: T4, APOL1 G2 (Homo sapiens, UniProt O14791, DEL388-389/M228I/R255K, cells depend on it); assay: HEK cell rescue; assay type: cell-based; settings: read-out: APOL1 G2 HEK Cell Rescue EC50; HEK293 APOL1 G2; replicates in brackets
T4 sequence (O14791 with tags, fused parts or gaps M228I/R255K/DEL388-389): T2 sequence (O14791 with tags, fused parts or gaps M228I/R255K/DEL388-389)

APOL1 G0 [6] = target: T3, APOL1 G0; assay: Automated whole-cell patch clamp; assay type: cell-based
How it was run: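 Tet-inducible HEK293 APOL1 G0 cells, induced with 15 ng/mL tet for 16–20 h. Automated whole-cell recording used extracellular NaCl and intracellular CsF, with hole resistance 1.5–2.5 MΩ and a ramp protocol. After 5 min control recording, six test compound concentrations (100 pM–1 μM) were applied for 5 min each. Peak outward current was normalized to control and fitted to a four-parameter variable-slope curve; 8 cells.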

APOL1 G1 [7] = target: T1, APOL1 G1; assay: Automated whole-cell patch clamp; assay type: cell-based
APOL1 G2 [8] = target: T2, APOL1 G2; assay: Automated whole-cell patch clamp; assay type: cell-based
recombinant APOL1 G0 = target: T5, recombinant APOL1 G0 (Homo sapiens, UniProt O14791); assay: Trypanosome; assay type: cell-based
T5 sequence (O14791 28-398): T1 sequence (O14791 28-398 M228I/R255K/S342G/I384M) with I201M, K228R, G315S, M357I
How it was run: (§1)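 T. b. brucei were grown in modified HMI-9, then plated at 120,000 parasites/well in phenol red/FBS-free medium with Serum Plus, test compound and recombinant APOL1. APOL1 was at a final level killing about 90% of parasites. After 16 h at 37 °C, alamarBlue was added for 2.5 h, read at ex/em 555/585, in duplicate, and fitted to dose–response curves. Experimental replicates: G0 n=1, G1 n=4, G2 n=1.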

recombinant APOL1 G1 = target: T6, recombinant APOL1 G1 (Homo sapiens, UniProt O14791, I384M/S342G); assay: Trypanosome; assay type: cell-based
T6 sequence (O14791 28-398 S342G/I384M): T1 sequence (O14791 28-398 M228I/R255K/S342G/I384M) with I201M, K228R
How it was run: as §1

recombinant APOL1 G2 = target: T7, recombinant APOL1 G2 (Homo sapiens, UniProt O14791, DEL388-389); assay: Trypanosome; assay type: cell-based
T7 sequence (O14791 with tags, fused parts or gaps DEL388-389): T2 sequence (O14791 with tags, fused parts or gaps M228I/R255K/DEL388-389) with I201M, K228R
How it was run: as §1

APOL1 G2mc mice [9] = settings: 3 mg/kg tid; cited from earlier work
[10] = cited from earlier work
[11] = system: purified, recombinant APOL1; settings: cited from earlier work
APOL1 G2mc mice [12] = assay: Prophylactic IFNγ-induced proteinuria model in APOL1 G2 multicopy mice; assay type: in vivo, mouse; settings: 30 mg/kg bid
APOL1 G2sc mice [13] = assay: Therapeutic IFNγ plasmid model in APOL1 G2 single copy mice, UACR; assay type: in vivo, mouse; settings: 30 mg/kg bid from day 6, vs vehicle
How it was run: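 Homozygous APOL1 G2 single-copy transgenic mice of both sexes. Proteinuria was induced by a single hydrodynamic tail-vein injection of a CpG-free plasmid encoding murine IFNγ, 0.3 μg total in saline at 10% body weight, given over about 5–10 s. Mice were allocated by day-5 UACR to give matched group means (n = 12 vehicle, 11 treated). Serum IFNγ was measured by immunoassay on days 1, 5, 9 and 14.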

APOL1 G2sc mice [14] = assay: Kidney histopathology and nephrin immunohistochemistry; assay type: in vivo, mouse; settings: IFNγ plasmid, 30 mg/kg bid
How it was run: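 FVB homozygous APOL1 G2 single-copy mice received a hydrodynamic tail-vein injection of 0.3 μg CpG-free murine IFNγ plasmid in saline (volume 10% of body weight). Groups were balanced by day-5 UACR; vehicle or test compound bid started on day 6. The left kidney was formalin-fixed and cut into 3 µm FFPE sections. Nephrin IHC used CC1 retrieval (95 °C, 64 min), antibody 1:1000 for 1 h, and DAB. AI scoring of all glomeruli in one section gave the H-score.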

IC50 (APOL1 G1 [1]) | EC50 (APOL1 G1 [2]) | logD (LogD7.4) | hepatocyte CLint (Rat Clint) | hepatocyte CLint (Human Clint) | Vd (Rat pharmacokinetics) | clearance (Rat pharmacokinetics) | half-life (Rat pharmacokinetics) | bioavailability (Rat pharmacokinetics) | SMILES | IC50 (APOL1 G2 [3]) | EC50 (APOL1 G2 [5]) | other results
40 nM | 37 nM | 2.8 | 8.2 µL/min/1e6 cells | 15.4 µL/min/1e6 cells | 2.1 L/kg | 15 mL/min/kg | 4.1 h | 34% | Cc1cc(F)cc2c(CCC(=O)N[C@H]3CCNC3=O)c(-c3ccc(F)cc3)[nH]c12 [Compound 2, 3-[5-fluoro-2-(4-fluorophenyl)-7-methyl-1H-indol-3-yl]-N-[(3S)-2-oxopyrrolidin-3-yl]propanamide] | – | – | –
4.2 nM | 3.6 nM | 2.7 | 5.1 µL/min/1e6 cells | 6.3 µL/min/1e6 cells | 1.4 L/kg | 6 mL/min/kg | 4.2 h | 28% | Cc1cc(F)cc2c(CCC(=O)N[C@@H]3C(=O)NC[C@H]3O)c(-c3ccc(F)cc3)[nH]c12 [Compound 3, 3-[5-fluoro-2-(4-fluorophenyl)-7-methyl-1H-indol-3-yl]-N-[(3S,4 R)-4-hydroxy-2-oxo-pyrrolidin-3-yl]propanamide] | 5.4 nM | 10 nM | APOL1-mediated proteinuria, prophylactic treatment (APOL1 G2mc mice [12]): able to prevent APOL1-mediated proteinuria; Percent reduction in UACR AUC Day 6-14 (APOL1 G2sc mice [13]): 97%; microscopic evaluation of kidney tissues (APOL1 G2sc mice [14]): no microscopic abnormalities or nephrin loss were noted; nephrin H-scores versus no IFNγ control (APOL1 G2sc mice [14]): comparable

SMILES | IC50 (APOL1 G1 [1]) | EC50 (APOL1 G1 [2]) | logD (LogD7.4) | hepatocyte CLint (Rat Clint) | hepatocyte CLint (Human Clint) | Vd (Rat pharmacokinetics) | clearance (Rat pharmacokinetics) | half-life (Rat pharmacokinetics) | bioavailability (Rat pharmacokinetics) | IC50 (APOL1 G2 [3]) | EC50 (APOL1 G2 [5]) | other results
O=C(CCc1c(-c2ccc(F)cc2)[nH]c2c(F)cc(F)cc12)N[C@@H]1C(=O)NC[C@H]1O [VX-147, 3-[5,7-difluoro-2-(4-fluorophenyl)-1H-indol-3-yl]-N-[(3S,4 R)-4-hydroxy-2-oxo-pyrrolidin-3-yl] propanamide] | 2 nM | 2 nM | 2.7 | 4.7 µL/min/1e6 cells | < 2.5 µL/min/1e6 cells | 0.9 L/kg | 4.8 mL/min/kg | 2.5 h | 57% | 1.2 nM | 2.2 nM | EC50 (APOL1 G0 [4]): 4.3 nM; IC50 (APOL1 G0 [6]): 2.3 nM; IC50 (APOL1 G1 [7]): 1.3 nM; IC50 (APOL1 G2 [8]): 1.1 nM; EC50 (recombinant APOL1 G0): 2 nM; EC50 (recombinant APOL1 G1): 2.1 nM; EC50 (recombinant APOL1 G2): 1.2 nM; APOL1-dependent proteinuria, prophylactic treatment (APOL1 G2mc mice [9]): reduced APOL1-dependent proteinuria; reduction in proteinuria ([10]; 13-week clinical trial, patients with two APOL1 risk alleles and proteinuric non-diabetic kidney disease): 47.6%; glomerular filtration rate ([10]; 13-week study in 16 individuals): stable; binding to purified, recombinant APOL1 [11]: bind directly
